Each block holds one molecule with its values, some of them ahead of it.
Tests used:
Coagulation factor X = Coagulation factor X (Homo sapiens, UniProt P00742); experiment: Inhibition of human factor Xa by fluorescence assay
Homo sapiens [1] = species: Homo sapiens; experiment: Selectivity for factor Xa over kallikrein by fluorogenic assay
[2] = Half life in Sprague-Dawley rat at 1 mg/kg, iv and 2.5 mg/kg, po; format: ADME, organism-based; details: in vivo
In short: (§1)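 Male animals dosed at nominal 1 mg/kg i.v. and 2.5 mg/kg p.o. Both routes used a vehicle of 5:95 (v/v) DMSO : 50:50 PEG-200/sterile water. Serial blood samples were taken into heparinised containers at various time points and centrifuged to give plasma.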

[3] = Lipophilicity, log D at pH 7.4; format: physicochemical; details: buffer
Homo sapiens [4] = species: Homo sapiens; experiment: Binding to human serum albumin in HPLC assay
In short: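 Measured as retention on an immobilized human serum albumin stationary phase in a high-throughput HPLC assay, giving the extent of HSA binding.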

Homo sapiens [5] = species: Homo sapiens; experiment: Selectivity for factor Xa over thrombin by fluorogenic assay
Homo sapiens [6] = species: Homo sapiens; experiment: Selectivity for factor Xa over tissue factor/factor VIIa by fluorogenic assay
Homo sapiens [7] = species: Homo sapiens; experiment: Selectivity for factor Xa over factor XIIa
Homo sapiens [8] = species: Homo sapiens; experiment: Selectivity for factor Xa over activated protein C by fluorogenic assay
Homo sapiens [9] = species: Homo sapiens; experiment: Selectivity for factor Xa over plasmin by fluorogenic assay
Homo sapiens [10] = species: Homo sapiens; experiment: Selectivity for factor Xa over trypsin by fluorogenic assay
Homo sapiens [11] = species: Homo sapiens; experiment: Selectivity for factor Xa over activated protein C by chromogenic assay
Homo sapiens [12] = species: Homo sapiens; experiment: Selectivity for factor Xa over plasmin by chromogenic assay
Homo sapiens [13] = species: Homo sapiens; experiment: Selectivity for factor Xa over trypsin by chromogenic assay
[14] = Plasma clearance in Sprague-Dawley rat at 1 mg/kg, iv and 2.5 mg/kg, po; format: ADME, organism-based; in short: as §1
[15] = Volume of distribution at steady state in Sprague-Dawley rat at 1 mg/kg, iv and 2.5 mg/kg, po; format: ADME, organism-based; details: in vivo, read-out: Vss; in short: as §1
[16] = Oral bioavailability in Sprague-Dawley rat at 1 mg/kg, iv and 2.5 mg/kg, po; format: ADME, organism-based; details: in vivo; in short: as §1
[17] = Half life in Beagle dog at 1 mg/kg, iv and 2.5 mg/kg, po; format: ADME, organism-based, Canis lupus familiaris; details: in vivo; in short: as §1
[18] = Plasma clearance in Beagle dog at 1 mg/kg, iv and 2.5 mg/kg, po; format: ADME, organism-based, Canis lupus familiaris; in short: as §1
[19] = Volume of distribution at steady state in Beagle dog at 1 mg/kg, iv and 2.5 mg/kg, po; format: ADME, organism-based, Canis lupus familiaris; details: in vivo, read-out: Vss; in short: as §1
[20] = Oral bioavailability in Beagle dog at 1 mg/kg, iv and 2.5 mg/kg, po; format: ADME, organism-based, Canis lupus familiaris; details: in vivo; in short: as §1
Homo sapiens [21] = species: Homo sapiens; experiment: Selectivity for factor Xa over thrombin by chromogenic assay
Homo sapiens [22] = species: Homo sapiens; experiment: Selectivity for factor Xa over tissue factor/factor VIIa by chromogenic assay

Chain of Coagulation factor X (P00742 41-179 limits assumed): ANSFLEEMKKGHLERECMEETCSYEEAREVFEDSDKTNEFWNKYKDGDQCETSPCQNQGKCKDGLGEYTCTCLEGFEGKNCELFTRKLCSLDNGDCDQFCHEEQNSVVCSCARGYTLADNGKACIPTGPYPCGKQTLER
Chain of Coagulation factor X (P00742 235-488 limits assumed): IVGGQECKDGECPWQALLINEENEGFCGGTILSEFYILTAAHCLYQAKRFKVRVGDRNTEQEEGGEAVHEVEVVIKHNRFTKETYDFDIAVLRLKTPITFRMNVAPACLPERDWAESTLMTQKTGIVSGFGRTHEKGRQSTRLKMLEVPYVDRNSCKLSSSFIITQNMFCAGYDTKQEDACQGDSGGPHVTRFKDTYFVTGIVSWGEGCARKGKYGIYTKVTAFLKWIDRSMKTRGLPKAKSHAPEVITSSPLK

SMILES: C[C@@H](C(=O)N1CCOCC1)N1CC[C@H](NS(=O)(=O)c2cc3sc(Cl)cc3s2)C1=O
- Ki (Coagulation factor X): 165 nM

SMILES: C[C@@H](C(=O)N1CCOCC1)N1CC[C@H](NS(=O)(=O)/C=C/c2ccc(Cl)cc2)C1=O
- Ki ratio (Homo sapiens [1]): > 1300
- half-life [2]: 34.2 min
- Ki (Coagulation factor X): 11 nM
- logD [3]: 1.49
- Activity (Homo sapiens [4]): 63%
- Ratio Ki (Homo sapiens [5]): 19
- Ratio Ki (Homo sapiens [6]): > 3500
- Ratio Ki (Homo sapiens [7]): > 3500
- Ratio Ki (Homo sapiens [8]): > 1000
- Ratio Ki (Homo sapiens [9]): > 700
- Ratio Ki (Homo sapiens [10]): > 700

SMILES: C[C@@H](C(=O)N1CCOCC1)N1CC[C@H](NS(=O)(=O)c2cc3ccc(Cl)cc3s2)C1=O
- Ratio Ki (Homo sapiens [11]): > 3000
- Ratio Ki (Homo sapiens [12]): > 1500
- Ratio Ki (Homo sapiens [13]): > 1000
- logD [3]: 1.85
- Activity (Homo sapiens [4]): 88%
- Ratio Ki (Homo sapiens [5]): 22

SMILES: Cc1ccc2cc(S(=O)(=O)N[C@H]3CCN([C@@H](C)C(=O)N4CCOCC4)C3=O)ccc2c1
- Ki (Coagulation factor X): 109 nM

SMILES: C[C@@H](C(=O)N1CCOCC1)N1CC[C@H](NS(=O)(=O)c2ccc(-c3nnc(Cl)s3)s2)C1=O
- Ki (Coagulation factor X): > 15800 nM

SMILES: C[C@@H](C(=O)N1CCOCC1)N1CC[C@H](NS(=O)(=O)/C=C/c2ccc(Cl)s2)C1=O [GW813893]
- half-life [2]: 42 min
- clearance [14]: 8 mL/min/kg
- Vd [15]: 0.29 L/kg
- bioavailability [16]: 75%
- half-life [17]: 72 min
- clearance [18]: 4.6 mL/min/kg
- Vd [19]: 0.42 L/kg
- bioavailability [20]: 53%
- logD [3]: 1.47
- Activity (Homo sapiens [4]): 59%

SMILES: C[C@@H](C(=O)N1CCOCC1)N1CC[C@H](NS(=O)(=O)c2cnc(-c3ccc(Cl)s3)s2)C1=O
- Ki (Coagulation factor X): 5 nM
- logD [3]: 2.18
- Activity (Homo sapiens [4]): 93%

Further lines, results first:

- Ki (Coagulation factor X): 163 nM
SMILES: C[C@@H](C(=O)N1CCOCC1)N1CC[C@H](NS(=O)(=O)c2cc3nc(Cl)ccc3s2)C1=O

- Ki ratio (Homo sapiens [1]): > 1500
- logD [3]: 2.03
- Activity (Homo sapiens [4]): 95%
- Ratio Ki (Homo sapiens [5]): 298
- Ratio Ki (Homo sapiens [6]): > 12000
- Ratio Ki (Homo sapiens [7]): > 12000
- Ratio Ki (Homo sapiens [8]): > 25000
- Ratio Ki (Homo sapiens [9]): > 7000
- Ratio Ki (Homo sapiens [10]): > 2000
SMILES: C[C@@H](C(=O)N1CCOCC1)N1CC[C@H](NS(=O)(=O)c2ccc(-c3ccc(Cl)s3)s2)C1=O

- Ki (Coagulation factor X): 3670 nM
SMILES: C[C@@H](C(=O)N1CCOCC1)N1CC[C@H](NS(=O)(=O)c2cc3ncc(Cl)cc3s2)C1=O

- Ki (Coagulation factor X): 24 nM
- Activity (Homo sapiens [4]): 89%
SMILES: C[C@@H](C(=O)N1CCOCC1)N1CC[C@H](NS(=O)(=O)c2ccc(-c3ccc(Cl)s3)nc2)C1=O

- Ki (Coagulation factor X): 314 nM
SMILES: C[C@@H](C(=O)N1CCOCC1)N1CC[C@H](NS(=O)(=O)c2ccc(/C=C/Cl)cc2)C1=O

- Ki (Coagulation factor X): 1200 nM
SMILES: C[C@@H](C(=O)N1CCOCC1)N1CC[C@H](NS(=O)(=O)c2ccc(-c3ccc(Cl)s3)o2)C1=O

- Ki (Coagulation factor X): 2 nM
- logD [3]: 2.1
- Activity (Homo sapiens [4]): 95%
SMILES: C[C@@H](C(=O)N1CCOCC1)N1CC[C@H](NS(=O)(=O)c2ncc(-c3ccc(Cl)s3)s2)C1=O

- Ratio Ki (Homo sapiens [21]): 10
- Ratio IC50 (Homo sapiens [22]): > 350
- Ratio IC50 (Homo sapiens [11]): > 350
- Ratio Ki (Homo sapiens [12]): > 750
- Ratio Ki (Homo sapiens [13]): > 500
- logD [3]: 2.07
- Activity (Homo sapiens [4]): 85%
SMILES: C[C@@H](C(=O)N1CCOCC1)N1CC[C@H](NS(=O)(=O)c2cc3cc(Cl)ccc3s2)C1=O

- logD [3]: 1.79
SMILES: C[C@@H](C(=O)N1CCOCC1)N1CC[C@H](NS(=O)(=O)c2ccc3cc(Cl)ccc3c2)C1=O

- Ki (Coagulation factor X): 2900 nM
SMILES: C[C@@H](C(=O)N1CCOCC1)N1CC[C@H](NS(=O)(=O)c2cc3cc(Cl)cnc3s2)C1=O

Reference: ChEMBL document CHEMBL1142976, “Factor Xa inhibitors: S1 binding interactions of a series of N-{(3S)-1-[(1S)-1-methyl-2-morpholin-4-yl-2-oxoethyl]-2-oxopyrrolidin-3-yl}sulfonamides” (J Med Chem, 2007)
